13 compounds from ChEMBL document CHEMBL1144297, “Design and synthesis of macrocycles active against vancomycin-resistant enterococci (VRE): the interplay between d-Ala-d-Lac binding and hydrophobic effect” (2005) can be followed below.

In assay [1] the test system is Enterococcus faecium. Put plainly: Minimum inhibitory concentration against vancomycin resistant Enterococci faecium L2215 strain was determined. In kind it is functional. The method in brief: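 Standard microdilution MIC assay against strain L2215, a Van-A clinical isolate.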
For assay [2], the system named is Staphylococcus aureus. Briefly: Minimum inhibitory concentration against Staphylococcus aureus L613 strain was determined.
In assay [3] the test system is Enterococcus faecalis. Put plainly: Minimum inhibitory concentration against vancomycin resistant Enterococci faecalis L560 strain was determined. In kind it is functional. Summed up:
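Standard microdilution MIC assay against strain L560, which forms an isogenic pair with L559.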

Assay [4] concerns Enterococcus faecium. Briefly: Minimum inhibitory concentration against vancomycin sensitive Enterococci faecium L568 strain was determined. The class given is functional. The method in brief:
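Standard microdilution assay giving the minimum inhibitory concentration. The test organism is strain L568, which is isogenic with L569.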

Assay [5] relates to Enterococcus faecalis. Briefly: Minimum inhibitory concentration against vancomycin sensitive Enterococci faecalis L559 strain was determined. In kind it is functional. The method in brief:
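Standard microdilution MIC assay against strain L559, isogenic with L560.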

Where [6] appears, read: Enterococcus faecium, read-out: MIC.
The mark [7] stands for this setting: Enterococcus faecalis, read-out: MIC.

One may read the MIC as the least concentration at which growth counts as inhibited.

Values after ≈ are worked out from the molar mass of the structure shown. Starred links: 1 amine or outer side, 2 acyl side, 3 side chain; linkers in the order of their positions; H or OH if unused. Positions of bridges follow the written chain, without caps; N, C: chain ends. Non-standard residues stand in square brackets, D forms with d. Residues, ends and D or L forms follow the SMILES beside them. *: point of attachment. X1 = O=C1C[C@@H](C(=O)[*:2])N([*:1])C[C@H]1CS[C@@H]1CN2CCC1CC2; NMePhe(4-NMe2) = CN[C@@H](Cc1ccc(N(C)C)cc1)C(=O)O; Picolinoyl(3-OH) = O=C(c1ncccc1O)*; Phg = N[C@H](C(=O)O)c1ccccc1; dAbu = CC[C@@H](N)C(=O)O

With `CCCCCCCCCCCC(=O)N[C@@H](C(=O)O)C1NC(=O)[C@H](Cc2ccccc2)NC(=O)[C@H](NC(=O)[C@H](N)CC(C)C)Cc2ccc(c([N+](=O)[O-])c2)Oc2cc1cc(O)c2OC.Cl` (stereo in doubt; 2d), the MIC in assay [1] (setting [6]) was determined as 8 µg/mL; in assay [2], 64 µg/mL; in assay [3] (setting [7]), 4 µg/mL; in assay [4] (setting [6]), 128 µg/mL; in assay [5] (setting [7]), 4 µg/mL.
Regarding `CCCCCCCCCCCNC(=O)N[C@@H](C(=O)O)C1NC(=O)[C@H](Cc2ccccc2)NC(=O)[C@H](NC(=O)[C@H](N)CC(C)C)Cc2ccc(c([N+](=O)[O-])c2)Oc2cc1cc(OC1OC(O)C(O)C(O)C1NC(=O)CCCCCCCCCCC)c2OC.Cl` (some centres not stated), the minimum inhibitory concentration (MIC) in assay [1] (setting [6]) was 32 µg/mL; in assay [2] it was more than 256 µg/mL; in assay [3] (setting [7]), 8 µg/mL; in assay [4] (setting [6]), 256 µg/mL; in assay [5] (setting [7]), 8 µg/mL.
Turning to `CCCCCCCCCCCNC(=O)N[C@@H](C(=O)O)C1NC(=O)[C@H](Cc2ccccc2)NC(=O)[C@H](N)Cc2ccc(c([N+](=O)[O-])c2)Oc2cc1cc(O)c2OC.Cl` (some centres not stated), the MIC was more than 128 µg/mL in assay [1] (setting [6]); more than 128 µg/mL in assay [2]; more than 128 µg/mL in assay [3] (setting [7]); 128 µg/mL in assay [4] (setting [6]); 128 µg/mL in assay [5] (setting [7]).
Consider `COC(=O)[C@H](N)C1NC(=O)[C@H](Cc2ccccc2)NC(=O)[C@H](NC(=O)[C@H](N)CC(C)C)Cc2ccc(c([N+](=O)[O-])c2)Oc2cc1cc(O)c2OC.Cl` (some centres not stated), for which the MIC is more than 1020 µg/mL in assay [2], 512 µg/mL in assay [3] (setting [7]), more than 1020 µg/mL in assay [4] (setting [6]) and 512 µg/mL in assay [5] (setting [7]).
Turning to `CCCCCCCCCCCC(=O)N[C@@H](C(=O)O)C1NC(=O)[C@H](Cc2ccccc2)NC(=O)[C@H](NC(=O)[C@H](N)CC(C)C)Cc2ccc(cc2)Oc2cc1cc(O)c2OC.Cl` (some centres not stated), the MIC in assay [2] is more than 128 µg/mL; in assay [3] (setting [7]) it was 128 µg/mL; in assay [4] (setting [6]), more than 128 µg/mL; in assay [5] (setting [7]), 128 µg/mL.
Regarding `COc1c(O)cc2cc1Oc1ccc(cc1[N+](=O)[O-])C[C@@H](NC(=O)[C@H](N)CC(C)C)C(=O)N[C@@H](Cc1ccccc1)C(=O)NC2[C@@H](NC(C)=O)C(=O)O.Cl` (some centres not stated), the MIC in assay [2], in assay [4] (setting [6]) and in assay [5] (setting [7]) was more than 1020 µg/mL throughout.
In the case of `CN[C@H](CC(C)C)C(=O)N[C@H]1C(=O)N[C@@H](CC(N)=O)C(=O)N[C@H]2C(=O)N[C@H]3C(=O)N[C@H](C(=O)N[C@H](C(=O)O)c4cc(O)cc(O)c4-c4cc3ccc4O)[C@H](O)c3ccc(c(Cl)c3)Oc3cc2cc(c3O[C@@H]2O[C@H](CO)[C@@H](O)[C@H](O)[C@H]2O[C@H]2C[C@](C)(N)[C@H](O)[C@H](C)O2)Oc2ccc(cc2Cl)[C@H]1O` [VANCOMYCIN], the MIC was more than 128 µg/mL in assay [1] (setting [6]), more than 128 µg/mL in assay [3] (setting [7]) and 1 µg/mL (≈ 0.69 µM) in assay [5] (setting [7]).
Take `COC(=O)[C@@H](C1NC(=O)[C@H](Cc2ccccc2)NC(=O)[C@H](NC(=O)[C@H](N)CC(C)C)Cc2ccc(c([N+](=O)[O-])c2)Oc2cc1cc(OC)c2OC)N(C)C.Cl` (some centres not stated): the MIC is more than 128 µg/mL in assay [2], 128 µg/mL in assay [3] (setting [7]), more than 128 µg/mL in assay [4] (setting [6]) and 128 µg/mL in assay [5] (setting [7]).
`CCCCCCCCCCCC(=O)NC1C(Oc2cc3cc(c2OC)Oc2ccc(cc2[N+](=O)[O-])C[C@@H](NC(=O)[C@H](N)CC(C)C)C(=O)N[C@@H](Cc2ccccc2)C(=O)NC3[C@@H](NC(C)=O)C(=O)O)OC(O)C(O)C1O.Cl` (some centres not stated): the MIC in assay [1] (setting [6]) was 1020 µg/mL; in assay [2], more than 1020 µg/mL; in assay [3] (setting [7]), 64 µg/mL; in assay [4] (setting [6]) it was more than 1020 µg/mL; in assay [5] (setting [7]), 64 µg/mL.
`CC(=O)N[C@@H]1[C@H](Oc2c3cc4cc2Oc2ccc(cc2Cl)[C@@H](O[C@@H]2O[C@@H](CO)[C@@H](O)[C@H](O)[C@@H]2NC(C)=O)[C@@H]2NC(=O)[C@H](NC(=O)[C@@H]4NC(=O)[C@H]4NC(=O)[C@@H](Cc5ccc(c(Cl)c5)O3)NC(=O)[C@H](N)c3ccc(O)c(c3)Oc3cc(O)cc4c3)c3ccc(O)c(c3)-c3c(O[C@H]4O[C@H](CO)[C@@H](O)[C@@H](O)[C@@H]4O)cc(O)cc3[C@@H](C(=O)O)NC2=O)O[C@@H](CO)[C@@H](O)[C@@H]1O`: the MIC in assay [1] (setting [6]) was more than 128 µg/mL; in assay [2], 1 µg/mL (≈ 0.566 µM); in assay [3] (setting [7]), 64 µg/mL (≈ 36.2 µM); in assay [4] (setting [6]), 0.5 µg/mL (≈ 0.283 µM); in assay [5] (setting [7]), 0.125 µg/mL (≈ 0.0707 µM).
As to `CCCCCCCCCCCC(=O)N[C@@H](C(=O)O)C1NC(=O)[C@H](Cc2ccccc2)NC(=O)[C@H](NC(=O)[C@H](N)CC(C)C)Cc2ccc(c([N+](=O)[O-])c2)Oc2cc1cc(O)c2OC.Cl` (stereo in doubt; 2e), the minimal inhibitory concentration (MIC) in assay [1] is 16 µg/mL; in assay [3], 8 µg/mL; in assay [4] it was more than 128 µg/mL; in assay [5], 8 µg/mL.
Turning to `CCCCCCCCCCCC(=O)N[C@@H](C(=O)O)C1NC(=O)[C@H](Cc2ccccc2)NC(=O)[C@H](NC(=O)[C@H](N)CC(C)C)Cc2ccc(c([N+](=O)[O-])c2)Oc2cc1cc(OCc1ccccc1)c2OC.Cl` (some centres not stated), the minimal inhibitory concentration (MIC) in assay [1] (setting [6]) was determined as 16 µg/mL; in assay [2] it was 128 µg/mL; in assay [3] (setting [7]), 4 µg/mL; in assay [4] (setting [6]) it was 256 µg/mL; in assay [5] (setting [7]) it was 8 µg/mL.
`CCN(CC)CCS(=O)(=O)[C@@H]1CCN2C(=O)c3coc(n3)CC(=O)C[C@H](O)/C=C(C)/C=C/CNC(=O)/C=C/[C@@H](C)[C@@H](C(C)C)OC(=O)[C@@H]12.CC[C@H]1NC(=O)[C@@H](NC(=O)c2ncccc2O)[C@@H](C)OC(=O)[C@H](c2ccccc2)NC(=O)[C@@H]2CC(=O)[C@H](CS[C@@H]3CN4CCC3CC4)CN2C(=O)[C@H](Cc2ccc(N(C)C)cc2)N(C)C(=O)[C@@H]2CCCN2C1=O` [QUINUPRISTIN/DALFOPRISTIN] ({Picolinoyl(3-OH)}-T[dAbu]P[NMePhe(4-NMe2)][X1][Phg]; ester 1-C): the MIC was 4 µg/mL in assay [1] (setting [6]); 1 µg/mL in assay [2]; 8 µg/mL in assay [3] (setting [7]); 4 µg/mL in assay [4] (setting [6]); 4 µg/mL in assay [5] (setting [7]).
